Assay results gathered from unrelated publications.
Lines come from different studies, so protocols differ.

SMILES | system | setting | Tmax
C=CC(=O)N(C)CCOc1c(N)ncnc1-c1cc(F)cc(NC(=O)c2ccc(C3CC3)cc2F)c1C | human, blood | oral, 600 mg, single dose, healthy volunteers | 1.02 h
CCc1nc2c(C)cc(N3CCN(CC(=O)N4CC(O)C4)CC3)cn2c1N(C)c1nc(-c2ccc(F)cc2)c(C#N)s1 | human, plasma | oral, 150 mg, fed, healthy volunteers | 1 h
CCc1nc(C(N)=O)c(Nc2ccc(N3CCC(N4CCN(C)CC4)CC3)c(OC)c2)nc1NC1CCOCC1 | human, plasma | oral, 120 mg, multiple doses, patients | 3.03 h
CO[C@@H]1[C@H](OC(=O)N2CC(CCN3CCOCC3)C2)CC[C@]2(CO2)[C@H]1[C@@]1(C)O[C@@H]1CC=C(C)C | human, plasma | subcutaneous, 0.2 mg, single dose, healthy volunteers | 0.28 h
c1cnc2ccc(Nc3nc(NC4CC4)c4nc[nH]c4n3)cc2c1 | human, plasma | oral, 400 mg/m², patients | 6.5 h
CO[C@H]1/C=C\C=C(/C)C(=O)NC2=CC(=O)C(NCCN(C)C)=C(C[C@@H](C)C[C@H](OC)[C@H](O)[C@@H](C)/C=C(\C)[C@@H]1OC(N)=O)C2=O | human, plasma | intravenous, 27 mg/m², patients, infusion | 0.9 h
Cc1nc(NC(=O)N2CCC[C@H]2C(N)=O)sc1-c1ccnc(C(C)(C)C(F)(F)F)c1 | human, plasma | oral, 180 mg, patients | 2.46 h
COc1cc(N2CCC(N3CCN(C)CC3)CC2)ccc1Nc1ncnc(Nc2ccccc2S(=O)(=O)C(C)C)n1 | human, plasma | oral, 75 mg, multiple doses, patients | 3.32 h
C#Cc1cccc(Nc2ncnc3cc(OCCOC)c(OCCOC)cc23)c1 | human, plasma | oral, 50 mg, patients | 4 h
C#C[C@]1(COP(=O)(O)OP(=O)(O)OP(=O)(O)O)O[C@@H](n2cnc3c(N)nc(F)nc32)C[C@@H]1O | human, plasma | oral, 100 mg, single dose | 24 h
C[C@@H](c1ccc2nccn2c1)n1nnc2ncc(-c3cnn(C)c3)nc21 | human, plasma | oral, 200 mg | 2.5 h
COC(=O)N[C@@H](C)CNc1nccc(-c2cn(C(C)C)nc2-c2cc(Cl)cc(NS(C)(=O)=O)c2F)n1 | human, plasma | oral, 50 mg, single dose | ~1.5 h
CC(C)n1cc(C#N)c2cc(-n3cc(C(=O)O)cn3)ccc21 | human, plasma | oral, 50 mg, single dose, fasted, healthy volunteers | 3 h
CCO[C@H]1CCN(Cc2c(OC)cc(C)c3[nH]ccc23)[C@H](c2ccc(C(=O)O)cc2)C1 | human, plasma | oral, 50 mg, multiple doses, twice daily, patients | 2 h
Oc1cc(O)c2c(c1)O[C@@H](c1ccc(O)c(O)c1)[C@@H](O)C2 | human, plasma | oral, 30 mg, single dose | 1 h
Cn1cc(-c2ccc(S(=O)(=O)[C@@H]3C[C@@H](C(=O)NC4(C#N)CC4)N(C(=O)C4(C(F)(F)F)CC4)C3)c(C(F)(F)F)c2)cn1 | human, plasma | oral, 100 mg, single dose, fed | 5 h

SMILES | system | setting | Tmax
C/C(=C\c1csc(C)n1)[C@@H]1C[C@@H]2O[C@]2(C)CCC[C@H](C)[C@H](O)[C@@H](C)C(=O)C(C)(C)[C@@H](O)CC(=O)N1 | human, plasma | intravenous, 20 mg/m², patients | 1 h
CS(=O)(=O)CCC#N | human, plasma | oral, 1000 mg, multiple doses, once daily | 2 h
CC(=O)Oc1ccccc1C(=O)O | human, plasma | oral, 650 mg, healthy volunteers | 2.5 h
Cc1nc(-c2cn3c(n2)-c2ccc(-c4cnn(C(C)(C)C(N)=O)c4)cc2OCC3)n(C(C)C)n1 | human, plasma | oral, 6 mg, patients | 2.05 h
CC(C)(O)c1ccccc1-c1ccc2[nH]c(/C=C/c3ccc(C(F)(F)F)cc3)nc2c1 | male human, plasma | oral, 60 mg, single dose, fasted | 3.98 h
CC(C)(Sc1ccncc1-c1ccc(C#N)c2ccccc12)C(=O)O | male human, plasma | oral, 5 mg, single dose, fasted, healthy volunteers | 0.63 h
NS(=O)(=O)NCCNc1nonc1C(=NO)Nc1ccc(F)c(Br)c1 | human, plasma | oral, 400 mg, multiple doses, twice daily, steady state, patients | 2 h
O=C(Nc1c(Cl)cncc1Cl)c1ccc(OC(F)F)c(OCC2CC2)c1 | human, plasma | oral, 0.25 mg, single dose | 0.75 h
C=CC(=O)N1CCC(Oc2cc3c(Nc4ccc(Cl)c(Cl)c4F)ncnc3cc2OC)CC1 | human, plasma | oral, 16 mg, single dose, fasted | 1.26 h
FC(F)(F)c1ccc(CNc2ccc(Cc3c[nH]c4ncc(Cl)cc34)cn2)cn1 | human, plasma | oral, 600 mg, single dose, healthy volunteers | 2.5 h
C[C@@H](Nc1cc(F)cc(F)c1)c1cc(C(=O)N(C)C)cc2c(=O)cc(N3CCOCC3)oc12 | human, plasma | oral, 180 mg, single dose, patients | 1.98 h
COc1ccc([C@@H]2CN(C(=O)[C@@H](O)CO)C[C@@]2(C)[C@@H](C)O)cc1OC1CN(c2ccc(C)cn2)C1 | human, plasma | oral, 30 mg, single dose, healthy volunteers | 3.88 h
CC(C)[C@](O)(c1ccc2cc(OC(F)F)c(OC(F)F)cc2c1)c1c[nH]nn1 | female human, plasma | oral, 450 mg, single dose | 1.9 h
Nc1cc(C(F)(F)F)c(-c2cc(N3CCOCC3)nc(N3CCOCC3)n2)cn1 | human, plasma | oral, 100 mg/day, patients | 1.5 h
C[C@@]1(c2cc(NC(=O)c3ccc(C#N)cn3)ccc2F)C=CSC(N)=N1 | human, plasma | oral, 10 mg, single dose | 0.88 h
